Experimental data: ChEMBL document CHEMBL4219038, “1-Thiazol-2-yl-N-3-methyl-1H-pyrozole-5-carboxylic acid derivatives as antitumor agents” (Bioorg Med Chem Lett, 2017)
Activity calls are given as the source filed them. The calls are words filed in the database; no cut-off is given here.

Experiments:
[1] = Cmax in J:Nu mouse plasma at 10 mg/kg, po qd for 7 days; type: ADME, organism-based; parameters: dose 10 mg/kg, route oral
In short: (§1)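 J:Nu female mice, N = 4 per group, dosed orally once daily at 10, 30 or 60 mpk in 5% NMP, 10% PEG-400, 15% Solutol, 70% D5W. The 30 and 60 mpk groups were raised to 90 and 120 mpk from day 8 to 13.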

[2] = Plasma concentration (7 hrs) in J:Nu mouse at 10 mg/kg, po qd for 7 days measured on day 1; type: ADME, organism-based
In short: (§2)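 J:Nu female mice, N = 4 per group, dosed orally once daily at 10, 30 or 60 mg/kg in 5% NMP, 10% PEG-400, 15% Solutol, 70% D5W. Blood was sampled every other day, alternating Cmax and predose draws. Plasma concentration was taken 7 h after dosing.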

[3] = Plasma concentration (7 hrs) in J:Nu mouse at 60 mg/kg, po qd for 7 days measured on day 1; type: ADME, organism-based; in short: as §2
[4] = Antiproliferative activity against human […] cells; type: functional, cell-based
[5] = AUC (0 to infinity) in mouse at 50 mg/kg; type: ADME, organism-based; parameters: dose 50 mg/kg, time infinity; conditions: in vivo
[6] = MRT in mouse at 50 mg/kg, po; type: ADME, organism-based; conditions: in vivo
NCI-H460 = test: Antiproliferative activity against human NCI-H460 cells; type: functional, cell-based
[7] = Protein binding in human plasma; type: ADME, cell-free; conditions: read-out: PPB (converted)
[8] = Antiproliferative activity against human TC71 cells; type: functional, cell-based; conditions: TC-71
[9] = Dose normalized AUC (0 to infinity) in J:Nu mouse plasma at 10 mg/kg, po qd for 7 days; type: ADME, organism-based; conditions: in vivo, 168 h; in short: as §1
[10] = AUC (0 to infinity) in J:Nu mouse plasma at 30 mg/kg, po qd for 7 days followed by 90 mg/kg, po qd for 5 days from day 8 to 13; type: ADME, organism-based; parameters: dose 30 mg/kg, route oral, time infinity; in short: as §1
[11] = Dose normalized AUC (0 to infinity) in J:Nu mouse plasma at 60 mg/kg, po qd for 7 days followed by 120 mg/kg, po qd for 5 days from day 8 to 13; type: ADME, organism-based; conditions: in vivo; in short: as §1
BJAB = test: Antiproliferative activity against human BJAB cells after 4 days; type: functional, cell-based; conditions: Homo sapiens, BJAB, 96 h; read-out: EC50
B cell = test: Antiproliferative activity against human primary B cells; type: cell-based
[12] = Clearance in iv dosed mouse; type: ADME, organism-based; conditions: in vivo
Mus musculus [13] = test: Ratio of Cmax in mouse at 2.5 mg/kg, po to Cmax in mouse at 100 mg/kg, po; type: ADME, organism-based; conditions: in vivo
MCF-10A = test: Antiproliferative activity against human MCF10A cells; type: cell-based
MIA PaCa-2 = test: Antiproliferative activity against human MIAPaCa2 cells; type: functional, cell-based
[14] = AUC (0 to infinity) in mouse at 2.5 mg/kg; type: ADME, organism-based; parameters: dose 2.5 mg/kg, time infinity; conditions: in vivo
HCT-116 [15] = test: Induction of quiescence in human HCT116 cells by high content cell imaging studies; type: functional, cell-based
[16] = Half life in iv dosed mouse; type: ADME, organism-based; conditions: in vivo
Mus musculus [17] = test: Toxicity in J:Nu mouse assessed as organ damage at 30 mg/kg, po qd for 7 days followed by 90 mg/kg, po qd for 5 days from day 8 to 13 measured 48 hrs after post last dose by pathology analysis; type: organism-based; conditions: in vivo
In short: (§3)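 In J:Nu female mice (N = 4 per group), dosing was oral once daily at 30 or 60 mg/kg in 5% NMP/10% PEG-400/15% Solutol/70% D5W for 7 days. Doses were then raised to 90 or 120 mg/kg respectively on days 8–13. Clinical signs and body weights were recorded daily. Gross pathology, with spleen and liver weights, was done 48 h after the last dose.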

HCT-116 [18] = test: Cell cycle arrest in human HCT116 cells assessed as reduction in cell levels at S-phase at 0.001 to 10 uM after 24 hrs EdU-staining based high content imaging analysis; type: functional
In short: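 HCT-116 cells plated on poly-lysine-coated plates overnight, then treated 24 h with compound (DMSO stock diluted into McCoy's medium with 10% FBS). EdU labelling of newly synthesized DNA, 4% formaldehyde fixation, then high-content imaging in three fluorescent channels for total cell count, DNA content and S-phase cells. Means of three biological replicates, SEM.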

[19] = Plasma concentration (7 hrs) in J:Nu mouse at 60 mg/kg, po qd for 7 days measured on day 5; type: ADME, organism-based; in short: as §2
HCT-116 [20] = test: Antiproliferative activity against human HCT116 cells; type: functional, cell-based
[21] = Dose normalized Cmax in J:Nu mouse plasma at 30 mg/kg, po qd for 7 days followed by 90 mg/kg, po qd for 5 days from day 8 to 13; type: ADME, organism-based; conditions: in vivo; in short: as §1
[22] = AUC (0 to infinity) in mouse at 10 mg/kg; type: ADME, organism-based; parameters: dose 10 mg/kg, time infinity; conditions: in vivo
[23] = MRT in mouse at 10 mg/kg, po; type: ADME, organism-based; conditions: in vivo
[24] = AUC (0 to infinity) in po dosed mouse; type: ADME, organism-based; parameters: route oral, time infinity; conditions: in vivo
[25] = Dose normalized Cmax in J:Nu mouse plasma at 10 mg/kg, po qd for 7 days; type: ADME, organism-based; conditions: in vivo, 168 h; in short: as §1
[26] = Cmax in mouse at 2.5 mg/kg; type: ADME, organism-based; parameters: dose 2.5 mg/kg; conditions: in vivo
[27] = Cmax in J:Nu mouse plasma at 30 mg/kg, po qd for 7 days followed by 90 mg/kg, po qd for 5 days from day 8 to 13; type: ADME, organism-based; parameters: dose 30 mg/kg, route oral; in short: as §1
[28] = Oral bioavailability in mouse; type: ADME, organism-based; conditions: in vivo
SU-DHL10 = test: Antiproliferative activity against human SU-DHL10 cells; type: functional, cell-based
Mus musculus [29] = test: Toxicity in J:Nu mouse assessed as changes in organ weight at 30 mg/kg, po qd for 7 days followed by 90 mg/kg, po qd for 5 days from day 8 to 13 measured 48 hrs after post last dose by pathology analysis; type: organism-based; conditions: in vivo; in short: as §3
[30] = Cmax in mouse at 50 mg/kg; type: ADME, organism-based; parameters: dose 50 mg/kg; conditions: in vivo
[31] = Plasma concentration (7 hrs) in J:Nu mouse at 30 mg/kg, po qd for 7 days measured on day 5; type: ADME, organism-based; in short: as §2
Mus musculus [32] = test: Ratio of AUC (0 to infinity) in mouse at 2.5 mg/kg, po to Cmax in mouse at 100 mg/kg, po; type: ADME, organism-based; conditions: in vivo
[33] = Kinetic solubility of the compound in PBS buffer at pH 7.4 in presence of 10% FBS; type: physicochemical; conditions: PBS buffer with 10% FBS, read-out: Kinetic_solubility
[34] = Initial plasma concentration in iv dosed mouse; type: ADME, organism-based
[35] = Plasma concentration (7 hrs) in J:Nu mouse at 10 mg/kg, po qd for 7 days measured on day 5; type: ADME, organism-based; in short: as §2
[36] = Cmax in po dosed mouse; type: ADME, organism-based; parameters: route oral; conditions: in vivo
[37] = Dose normalized Cmax in J:Nu mouse plasma at 60 mg/kg, po qd for 7 days followed by 120 mg/kg, po qd for 5 days from day 8 to 13; type: ADME, organism-based; conditions: in vivo; in short: as §1
[38] = MRT in mouse at 100 mg/kg, po; type: ADME, organism-based; conditions: in vivo
Daudi = test: Antiproliferative activity against human Daudi cells; type: functional, cell-based

Cc1nn(-c2nc(-c3ccc(Cl)c(Cl)c3)c(SC(C)C)s2)c(C(=O)O)c1-c1cc(Cl)cc(Cl)c1
Cmax [1]: 29000 ng/mL | concentration at 7 h [2]: 19700 ng/mL | concentration at 7 h [3]: 88800 ng/mL | IC50 [4]: 1570 nM | AUC(0-inf) [5]: 2250 µg·h/mL | MRT [6]: 9.3 h | IC50 (NCI-H460): 330 nM | fraction unbound [7]: 0.027 | IC50 [8]: 290 nM | AUC/dose [9]: 33000 ng·kg·h/mL/mg | AUC(0-inf) [10]: 1490 µg·h/mL | AUC/dose [11]: 12800 ng·kg·h/mL/mg | EC50 (BJAB): 554 nM | IC50 (B cell): > 40000 nM | clearance [12]: 0.8 mL/min/kg | Ratio (Mus musculus [13]): 0.9 | IC50 (MCF-10A): 35000 nM | IC50 (MIA PaCa-2): 320 nM | AUC(0-inf) [14]: 25.8 µg·h/mL | Activity (HCT-116 [15]): Active | half-life [16]: 8 h | Activity (Mus musculus [17]): Non-Toxic | Activity (HCT-116 [18]): Active | concentration at 7 h [19]: 79800 ng/mL | IC50 (HCT-116 [20]): 600 nM | Cmax/dose [21]: 1494.3 ng/mL | AUC(0-inf) [22]: 257 µg·h/mL | MRT [23]: 10.1 h | AUC(0-inf) [24]: 25.8 µg·h/mL | Cmax/dose [25]: 2897.9 ng/mL | Cmax [26]: 1320 ng/mL | Cmax [27]: 134000 ng/mL | bioavailability [28]: 48.4% | IC50 (SU-DHL10): 430 nM | Activity (Mus musculus [29]): Non-Toxic | Cmax [30]: 138000 ng/mL | concentration at 7 h [31]: 57300 ng/mL | Ratio (Mus musculus [32]): 1.4 | solubility kinetic [33]: > 200 µM | C0 [34]: 3190 ng/mL | concentration at 7 h [35]: 18200 ng/mL | Cmax [36]: 1320 ng/mL | Cmax/dose [37]: 1066.5 ng/mL | MRT [38]: 14.3 h | IC50 (Daudi): 380 nM
